pEC50, pIC50, pKi: −log10 of the molar value.
What was measured:
[1] = species: Cavia porcellus; experiment: Antagonist activity was calculated as the concentration which produced a 50% reduction in the submaximal of 5-HT induced contractions guinea pig ileum; type: functional
[2] = target: T1, 5-hydroxytryptamine receptor 4 (Rattus norvegicus, UniProt Q62758); experiment: Binding affinity at 5-hydroxytryptamine 4 receptor in rat striatal membranes by [3H]GR-113808 displacement.; type: cell membranes, Striatum, Membrane
T1 sequence (Q62758 whole entry): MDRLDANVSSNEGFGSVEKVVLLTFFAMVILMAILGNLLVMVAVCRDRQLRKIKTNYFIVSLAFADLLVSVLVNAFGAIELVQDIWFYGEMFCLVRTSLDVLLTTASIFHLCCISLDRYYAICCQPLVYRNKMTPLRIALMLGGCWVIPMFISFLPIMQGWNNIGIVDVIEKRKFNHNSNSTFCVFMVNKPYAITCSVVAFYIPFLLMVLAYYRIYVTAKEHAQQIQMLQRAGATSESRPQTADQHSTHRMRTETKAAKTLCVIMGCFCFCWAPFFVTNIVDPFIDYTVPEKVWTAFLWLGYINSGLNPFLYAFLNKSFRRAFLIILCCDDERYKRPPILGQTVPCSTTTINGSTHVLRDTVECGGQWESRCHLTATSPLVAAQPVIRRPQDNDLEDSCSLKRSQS
In short: (§1)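 Rat striatal membranes in 50 mM Hepes pH 7.4, 0.1–0.2 mg protein in 0.5 mL, with [3H]GR 113808. Seven drug concentrations, tested in triplicate. Nonspecific binding defined with 10 μM ML 10302. Bound ligand collected by filtration on PEI-soaked GF/B filters, washed with 50 mM Tris-HCl pH 8.4, counted by scintillation. IC50 fitted, Ki from Cheng–Prusoff, ±SEM.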

[3] = species: Cavia porcellus; experiment: Agonist activity was assessed as the concentration which gave a 50% increase in the response to electrical stimulation in the guinea pig ileum and is expressed as percent of the maximum 5-HT response = 14%; type: functional
In short: (§2)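 Guinea pig ileum myenteric plexus–longitudinal muscle strip, 0.5 g tension, transmural stimulation at 0.2 Hz and 1.5 ms. Phenoxybenzamine 10^-7 M present, voltage set to give 50% of supramaximal contraction. After two reproducible cumulative 5-HT curves, a cumulative agonist curve was run (60–120 s contact). EC50 = concentration giving 50% increase of the stimulated response, relative to maximum. Max effect expressed as % of 5-HT maximum, 95% confidence limits.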

[4] = target: T1, 5-hydroxytryptamine receptor 4; experiment: Binding affinity (Ki+/-SEM) against 5-hydroxytryptamine 4 receptor from cheng Prusoff equation by using [3H]GR-113808 in rat striatum; in short: as §1
[5] = target: T2, 5-hydroxytryptamine receptor 4 (Cavia porcellus, UniProt O70528); experiment: concentration which gave a 50% increase in the response to electrical stimulation against 5-hydroxytryptamine 4 receptor in the guinea pig ileum.; type: functional, tissue-based; in short: as §2
T2 sequence (O70528 whole entry): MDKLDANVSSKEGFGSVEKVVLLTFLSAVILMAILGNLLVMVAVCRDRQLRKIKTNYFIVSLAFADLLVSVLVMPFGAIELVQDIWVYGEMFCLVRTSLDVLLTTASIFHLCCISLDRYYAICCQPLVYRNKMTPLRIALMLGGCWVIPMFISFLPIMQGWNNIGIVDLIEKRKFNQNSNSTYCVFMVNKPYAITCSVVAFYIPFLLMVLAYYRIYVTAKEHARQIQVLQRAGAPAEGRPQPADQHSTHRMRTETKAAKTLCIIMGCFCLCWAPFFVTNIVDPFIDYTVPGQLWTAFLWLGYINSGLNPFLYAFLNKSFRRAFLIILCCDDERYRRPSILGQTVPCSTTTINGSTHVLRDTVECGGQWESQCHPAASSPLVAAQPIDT

[6] = target: T2, 5-hydroxytryptamine receptor 4; experiment: The antagonist activity was calculated as the concentration which produced a 50% reduction against 5-hydroxytryptamine 4 receptor in guinea pig ileum. 95% confidence limits are in brackets.; type: functional, tissue-based
[7] = species: Cavia porcellus; experiment: Agonist activity was assessed as the concentration which gave a 50% increase in the response to electrical stimulation in the guinea pig ileum; NA is not active; type: functional; in short: as §2
[8] = target: T2, 5-hydroxytryptamine receptor 4; experiment: concentration which gave a 50% increase in the response to electrical stimulation against 5-hydroxytryptamine 4 receptor in the guinea pig ileum. Activity expressed as percent of the maximum 5-HT response given in brackets.; type: functional, tissue-based; in short: as §2
[9] = target: T2, 5-hydroxytryptamine receptor 4; experiment: The antagonist activity was calculated as the concentration which produced a 50% reduction against 5-hydroxytryptamine 4 receptor in guinea pig ileum.; type: functional, tissue-based
[10] = species: Cavia porcellus; experiment: Agonist activity was assessed as the concentration which gave a 50% increase in the response to electrical stimulation in the guinea pig ileum; type: functional; in short: as §2
[11] = species: Cavia porcellus; experiment: Antagonist activity was calculated as the concentration which produced a 50% reduction in the submaximal of 5-HT induced contractions guinea pig ileum and is expressed as percent of the maximum 5-HT response = 70%; type: functional
[12] = species: Cavia porcellus; experiment: Antagonist activity was calculated as the concentration which produced a 50% reduction in the submaximal of 5-HT induced contractions guinea pig ileum and is expressed as percent of the maximum 5-HT response = 60%; type: functional
[13] = species: Cavia porcellus; experiment: Agonist activity was assessed as the concentration which gave a 50% increase in the response to electrical stimulation in the guinea pig ileum and is expressed as percent of the maximum 5-HT response = 78%; type: functional; in short: as §2

Row | Compound | pIC50 [1] | pKi [2] | pKi [4] | other results
1 | COc1cc(N)c(Cl)cc1NC(=O)OCCN1CCCCCC1 | – | – | 7.84 | pEC50 [5]: 7.00; pIC50 [6]: 6.68
2 | Cn1cc(C(=O)OCC2CCN(CCNS(C)(=O)=O)CC2)c2ccccc21 | 7.89 | – | – | EC50 [7]: Not Active
3 | COc1cc(N)c(Cl)cc1NC(=O)OCCN1CCCC1 | – | – | 6.90 | pEC50 [8]: 6.70
4 | COc1cc(N)c(Cl)cc1NC(=O)OCCN1CC(C)CC(C)C1 (centres undefined) | – | – | 8.62 | pEC50 [5]: < 6.00; pIC50 [9]: 6.74
5 | CCN(CC)CCOC(=O)Nc1cc(Cl)c(N)cc1OC | – | – | 6.82 | pIC50 [9]: 6.00; pEC50 [8]: 6.52
6 | CCN(CC)CCOC(=O)c1cc(Cl)c(N)cc1OC | 7.11 | – | – | EC50 [7]: Not Active
7 | CCOc1ccccc1NC(=O)OCCN1C[C@H](C)C[C@H](C)C1 | – | 8.98 | – | pEC50 [10]: < 6.00; pIC50 [11]: 7.52
8 | COc1cc(N)c(Cl)cc1C(=O)OCCN1C[C@H](C)C[C@H](C)C1 | 7.96 | 9.59 | – | EC50 [7]: Not Active
9 | COc1cc(N)c(Cl)cc1NC(=O)OCCN1CCC(C)CC1 | – | – | 7.60 | pIC50 [9]: 6.70; pEC50 [8]: 7.22
10 | COc1cc(N)c(Cl)cc1NC(=O)OCCN1CCCC(C)C1 (centres undefined) | – | – | 7.99 | –
11 | COc1ccccc1NC(=O)OCCN1C[C@H](C)C[C@H](C)C1 | – | 8.59 | – | pEC50 [10]: < 6.00; pIC50 [12]: 6.80
12 | COc1cc(N)c(Cl)cc1NC(=O)OCCN1CCCCC1 | – | – | 7.41 | pEC50 [5]: < 6.00
13 | CCOc1ccccc1NC(=O)OCCN1CC(C)C[C@@H](C)C1 (single isomer, unassigned) | 7.00 | 8.94 | – | pEC50 [10]: < 6.00
14 | COc1cc(N)c(Cl)cc1C(=O)OCCN1CCCCC1 | – | – | – | pEC50 [13]: 8.40

More lines, main results first:

Row | pIC50 [1] | pKi [2] | pKi [4] | Compound | other results
15 | ~6.52 | 8.05 | – | COc1ccccc1NC(=O)OCCN1CCCCC1 | pEC50 [3]: ~7.00
16 | – | – | < 6.00 | Nc1ccc(NC(=O)OCCN2CCCCC2)cc1 | –
17 | ~6.00 | 7.50 | – | O=C(Nc1ccccc1)OCCN1CCCCC1 | pEC50 [10]: < 6.00
18 | – | < 6.00 | – | COc1ccc(NC(=O)OCCN2CCCCC2)cc1 | –
19 | – | – | < 6.00 | COc1cc(N)c(Cl)cc1NC(=O)CCCN1CCCCC1 | –
20 | – | 6.33 | – | COc1cccc(NC(=O)OCCN2CCCCC2)c1 | –
21 | 7.52 | 8.38 | – | COc1ccc(Cl)cc1NC(=O)OCCN1CCCCC1 | pEC50 [3]: ~6.00
22 | – | < 6.00 | – | COc1ccccc1NC(=O)CCCN1CCCCC1 | –
23 | – | – | < 6.00 | Nc1cccc(NC(=O)OCCN2CCCCC2)c1 | –
24 | – | < 6.00 | – | O=C(Nc1ccccc1Cl)OCCN1CCCCC1 | –
25 | – | – | < 6.00 | Nc1ccccc1NC(=O)OCCN1CCCCC1 | –
26 | < 6.00 | 7.22 | – | O=C(Nc1cccc(Cl)c1)OCCN1CCCCC1 | pEC50 [10]: < 6.00
27 | – | 6.14 | – | O=C(Nc1ccc(Cl)cc1)OCCN1CCCCC1 | –
28 | – | 7.09 | – | COc1ccccc1NC(=O)OCCCN1CCCCC1 | –
29 | 7.21 | 8.59 | – | CCOc1ccccc1NC(=O)OCCN1CCCCC1 | pEC50 [10]: < 6.00
